pIC50, pKi: −log10 of the molar value.
Assays:
[1] = molecular target: Serotonin receptor (2b and 2c) (Homo sapiens) (UniProt P41595+P28335); assay: Selectivity index determined from the binding affinities of 5-HT2C and 5-HT2B.; type: protein assay
[2] = molecular target: Serotonin 2 receptors; 5-HT2a & 5-HT2c (Homo sapiens) (UniProt P28223+P28335); assay: Selectivity index determined from binding affinities of 5-HT2C and 5-HT2A.; type: protein assay
[3] = molecular target: T1, 5-hydroxytryptamine receptor 2B (Homo sapiens, UniProt P41595); assay: Binding affinities towards human cloned 5-hydroxytryptamine 2B receptor in HEK293 cells using [3H]5-HT as radioligand.; type: cell-based
T1 sequence (P41595 whole entry): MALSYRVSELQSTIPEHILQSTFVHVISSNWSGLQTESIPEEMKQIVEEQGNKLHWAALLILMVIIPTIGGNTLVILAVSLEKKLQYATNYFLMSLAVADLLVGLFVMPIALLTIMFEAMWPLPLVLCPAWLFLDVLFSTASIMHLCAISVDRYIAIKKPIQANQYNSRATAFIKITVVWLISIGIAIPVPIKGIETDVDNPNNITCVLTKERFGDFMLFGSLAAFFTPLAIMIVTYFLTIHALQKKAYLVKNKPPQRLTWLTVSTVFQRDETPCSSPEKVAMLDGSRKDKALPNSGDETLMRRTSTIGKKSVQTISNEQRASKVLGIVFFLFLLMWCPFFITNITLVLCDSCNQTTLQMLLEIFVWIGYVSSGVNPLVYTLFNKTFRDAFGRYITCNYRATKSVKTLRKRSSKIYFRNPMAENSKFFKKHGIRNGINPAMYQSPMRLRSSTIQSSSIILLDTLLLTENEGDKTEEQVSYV
In short: (§1)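 Competition binding at human cloned receptors expressed in HEK 293 cells. Radioligands: [3H]ketanserin for 5-HT2A, [3H]5-HT for 5-HT2B, [3H]mesulergine for 5-HT2C. Values are pKi, given as the mean of at least two determinations, each within 0.2 log unit of the mean.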

[4] = molecular target: T2, 5-hydroxytryptamine receptor 2C (Homo sapiens, UniProt P28335); assay: Binding affinity towards human cloned 5-hydroxytryptamine receptor 2C in HEK293 cells, using [3H]mesulergine as radioligand.; type: cell-based; in short: as §1
T2 sequence (P28335 whole entry): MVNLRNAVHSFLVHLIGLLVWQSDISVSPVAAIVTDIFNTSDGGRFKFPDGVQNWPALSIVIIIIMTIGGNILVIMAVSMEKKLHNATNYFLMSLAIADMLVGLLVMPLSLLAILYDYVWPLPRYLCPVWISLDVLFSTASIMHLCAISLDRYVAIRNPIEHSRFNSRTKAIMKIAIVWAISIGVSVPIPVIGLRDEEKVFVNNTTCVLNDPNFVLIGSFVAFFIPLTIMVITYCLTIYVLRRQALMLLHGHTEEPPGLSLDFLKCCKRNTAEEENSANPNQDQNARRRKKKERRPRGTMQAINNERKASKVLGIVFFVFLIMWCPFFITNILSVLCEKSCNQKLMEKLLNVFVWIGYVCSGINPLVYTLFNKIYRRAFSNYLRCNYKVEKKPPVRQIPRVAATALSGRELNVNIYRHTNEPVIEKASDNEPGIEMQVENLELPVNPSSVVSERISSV

[5] = molecular target: 5-hydroxytryptamine receptor 2A (Homo sapiens, UniProt P28223); assay: Binding affinity towards human cloned 5-hydroxytryptamine receptor 2A in HEK293 cells, using [3H]ketanserin as radioligand.; type: cell-based; in short: as §1
Chain of 5-hydroxytryptamine receptor 2A (P28223 whole entry): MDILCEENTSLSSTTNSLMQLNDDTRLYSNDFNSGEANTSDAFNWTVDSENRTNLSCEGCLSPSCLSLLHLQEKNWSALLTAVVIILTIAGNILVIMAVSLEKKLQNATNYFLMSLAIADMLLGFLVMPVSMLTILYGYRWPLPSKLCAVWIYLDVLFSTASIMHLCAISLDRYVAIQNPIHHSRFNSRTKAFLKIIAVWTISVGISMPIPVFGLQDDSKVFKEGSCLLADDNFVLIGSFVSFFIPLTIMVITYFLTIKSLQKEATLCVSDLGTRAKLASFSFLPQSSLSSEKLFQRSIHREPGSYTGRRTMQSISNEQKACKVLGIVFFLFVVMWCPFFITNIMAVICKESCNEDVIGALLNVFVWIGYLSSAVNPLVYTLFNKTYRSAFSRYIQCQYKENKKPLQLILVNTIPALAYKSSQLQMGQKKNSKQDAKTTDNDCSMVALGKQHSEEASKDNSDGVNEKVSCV

Rattus norvegicus = assay: Dose required to reverse mCPP induced hypolocomotion in rat after oral administration.; type: functional; settings: read-out: ID50 (the source's name)
In short: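 Rat hypolocomotion model. The test compound was given orally, and mCPP was given at 7 mg/kg ip 30 min before the test. ID50 (mg/kg po) is the dose that reverses mCPP-induced hypolocomotion by 50%.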

Cytochrome P450 1A2 = molecular target: T3, Cytochrome P450 1A2 (Homo sapiens, UniProt P05177); assay: Inhibition of heterologously expressed human cytochrome P450 1A2.; type: ADME
T3 sequence (P05177 whole entry): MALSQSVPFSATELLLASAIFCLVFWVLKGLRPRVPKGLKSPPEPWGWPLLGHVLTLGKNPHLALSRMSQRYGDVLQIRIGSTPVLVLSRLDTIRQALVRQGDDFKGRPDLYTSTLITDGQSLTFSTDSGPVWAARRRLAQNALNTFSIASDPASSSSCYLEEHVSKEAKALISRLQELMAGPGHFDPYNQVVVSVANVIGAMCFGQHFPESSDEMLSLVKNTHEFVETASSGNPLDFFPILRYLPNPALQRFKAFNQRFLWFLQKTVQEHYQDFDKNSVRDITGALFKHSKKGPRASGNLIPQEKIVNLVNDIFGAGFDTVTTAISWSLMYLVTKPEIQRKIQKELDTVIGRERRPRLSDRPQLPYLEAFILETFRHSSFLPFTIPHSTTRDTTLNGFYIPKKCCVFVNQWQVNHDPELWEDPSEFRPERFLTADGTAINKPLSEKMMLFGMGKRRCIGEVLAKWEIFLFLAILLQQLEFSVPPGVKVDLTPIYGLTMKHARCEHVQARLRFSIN
In short: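 Heterologously expressed human CYP1A2 in an isoform-selective assay. Substrate: caffeine N3-demethylation at 500 µM, at the substrate Km.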

[6] = molecular target: T1, 5-hydroxytryptamine receptor 2B; assay: Displacement of [3H]5-HT from human 5-hydroxytryptamine 2B receptor expressed in HEK293 cells; type: cell-based; in short: as §1

Chain of Serotonin 2 receptors; 5-HT2a & 5-HT2c (Homo sapiens) (P28223 whole entry, looked up, one chain of several): as the sequence (P28223 whole entry) above

SMILES: COc1cc2c(cc1C(F)(F)F)N(C(=O)Nc1cc(-c3ccccc3)cc(-c3cccnc3)c1)CC2
- Selectivity [1]: 6
- Selectivity [2]: 250
- pKi [3]: 7.80
- pKi [4]: 8.60
- pKi [5]: 6.20
- ED50 (Rattus norvegicus): > 5 mg/kg

SMILES: COc1cc2c(cc1C(F)(F)F)N(C(=O)Nc1cc3c(c(-c4cccnc4)c1)OCC3)CC2
- pIC50 (Cytochrome P450 1A2): 5.70
- Selectivity [1]: 16
- Selectivity [2]: 500
- pKi [3]: 8.10
- pKi [4]: 9.30
- pKi [5]: 6.60
- ED50 (Rattus norvegicus): 2 mg/kg

SMILES: COc1ccc(NC(=O)N2CCc3cc(OC)c(C(F)(F)F)cc32)cc1-c1cccnc1
- Inhibition (Cytochrome P450 1A2): 3%
- Selectivity [1]: 30
- Selectivity [2]: 400
- pKi [3]: 7.80
- pKi [4]: 9.30
- pKi [5]: 6.70
- ED50 (Rattus norvegicus): 1.2 mg/kg

SMILES: COc1cc2c(cc1C(F)(F)F)N(C(=O)Nc1cccnc1)CC2
- pIC50 (Cytochrome P450 1A2): 7.70
- Selectivity [2]: 120

SMILES: COc1cc2c(cc1C(F)(F)F)N(C(=O)Nc1cccc(-c3cnccc3C)c1)CC2
- inhibition at 1 µM (Cytochrome P450 1A2): 8%
- Selectivity [2]: 400
- pKi [4]: 9.20
- pKi [5]: 6.60
- ED50 (Rattus norvegicus): 5 mg/kg

SMILES: COc1cc2c(cc1C(F)(F)F)N(C(=O)Nc1cccc(-c3cccnc3)c1)CC2
- pIC50 (Cytochrome P450 1A2): 5.40
- Selectivity [1]: 8
- Selectivity [2]: 200
- pKi [3]: 8.10
- pKi [4]: 9.00
- pKi [5]: 6.70
- ED50 (Rattus norvegicus): 0.6 mg/kg

SMILES: CCc1cc(NC(=O)N2CCc3cc(OC)c(C(F)(F)F)cc32)cc(-c2cccnc2)c1
- pIC50 (Cytochrome P450 1A2): 5.22
- Selectivity [1]: 16
- Selectivity [2]: 320
- pKi [3]: 8.00
- pKi [4]: 9.20
- pKi [5]: 6.70
- ED50 (Rattus norvegicus): 1.2 mg/kg

SMILES: COc1cc2c(cc1C(F)(F)F)N(C(=O)Nc1cncc(-c3ccc(F)cc3)c1)CC2
- pKi [6]: 7.20
- Selectivity [2]: 40
- pKi [4]: 8.20
- pKi [5]: 6.60
- ED50 (Rattus norvegicus): 10 mg/kg

SMILES: COc1cc2c(cc1C(F)(F)F)N(C(=O)Nc1cccc(-c3ccccn3)c1)CC2
- inhibition at 1 µM (Cytochrome P450 1A2): 3%
- Selectivity [2]: 25
- pKi [4]: 7.70
- pKi [5]: 6.30

SMILES: COc1cc2c(cc1C(F)(F)F)N(C(=O)Nc1ccc(Cl)c(-c3cnccc3C)c1)CC2
- pIC50 (Cytochrome P450 1A2): 4.96
- Selectivity [2]: > 1500
- pKi [4]: 9.20
- pKi [5]: < 6.00
- ED50 (Rattus norvegicus): 1.4 mg/kg

SMILES: COc1cc2c(cc1C(F)(F)F)N(C(=O)Nc1cc(-c3cccnc3)ccc1F)CC2
- Selectivity [1]: 1
- Selectivity [2]: 4
- pKi [3]: 5.70
- pKi [4]: 5.70
- pKi [5]: 5.10

SMILES: COc1cc2c(cc1C(F)(F)F)N(C(=O)Nc1ccc(C)c(-c3cnccc3C)c1)CC2
- pIC50 (Cytochrome P450 1A2): < 4.00
- Selectivity [1]: 12
- Selectivity [2]: > 20000
- pKi [3]: 8.40
- pKi [4]: 9.50
- pKi [5]: < 5.20
- ED50 (Rattus norvegicus): 1.4 mg/kg

SMILES: COc1cc2c(cc1C(F)(F)F)N(C(=O)Nc1cc(F)c(C)c(-c3cccnc3)c1)CC2
- Selectivity [1]: 13
- Selectivity [2]: 1600
- pKi [3]: 8.10
- pKi [4]: 9.20
- pKi [5]: 5.80
- ED50 (Rattus norvegicus): > 5 mg/kg

SMILES: COc1cc2c(cc1C(F)(F)F)N(C(=O)Nc1ccc(C)c(-c3cccnc3)c1)CC2
- pIC50 (Cytochrome P450 1A2): 5.15
- Selectivity [1]: 5
- Selectivity [2]: 5000
- pKi [3]: 8.30
- pKi [4]: 9.00
- pKi [5]: 5.30
- ED50 (Rattus norvegicus): 1.6 mg/kg

SMILES: COc1cc2c(cc1C(F)(F)F)N(C(=O)Nc1cccc(-c3c(C)ccnc3C)c1)CC2
- Selectivity [1]: 5
- Selectivity [2]: 80
- pKi [3]: 7.90
- pKi [4]: 8.60
- pKi [5]: 6.70

SMILES: CSc1cc2c(cc1C(F)(F)F)N(C(=O)Nc1cccc(-c3cccnc3)c1)CC2
- Selectivity [1]: 5
- pKi [6]: 8.10
- Selectivity [2]: 50
- pKi [4]: 8.80
- pKi [5]: 7.10

SMILES: COc1cc2c(cc1C(F)(F)F)N(C(=O)Nc1cc(Br)cc(-c3cccnc3)c1)CC2
- pIC50 (Cytochrome P450 1A2): 5.15
- Selectivity [1]: 10
- Selectivity [2]: > 500
- pKi [3]: 7.70
- pKi [4]: 8.70
- pKi [5]: < 6.00
- ED50 (Rattus norvegicus): 5 mg/kg

SMILES: COc1cc2c(cc1C(F)(F)F)N(C(=O)Nc1cncc(-c3c(F)cccc3F)c1)CC2
- Selectivity [1]: 4
- pKi [6]: 7.00
- Selectivity [2]: > 420
- pKi [4]: 7.60
- pKi [5]: < 5.00

SMILES: COc1cc2c(cc1C(F)(F)F)N(C(=O)Nc1ccc(Cl)c(-c3cccnc3)c1)CC2
- pIC50 (Cytochrome P450 1A2): 4.14
- Selectivity [1]: 5
- Selectivity [2]: 250
- pKi [3]: 7.60
- pKi [4]: 8.30
- pKi [5]: 5.90
- ED50 (Rattus norvegicus): 5.5 mg/kg

SMILES: CSc1cc2c(cc1C(F)(F)F)N(C(=O)Nc1cccc(-c3ccncc3)c1)CC2
- Selectivity [1]: 8
- pKi [6]: 7.60
- Selectivity [2]: 50
- pKi [4]: 8.50
- pKi [5]: 6.80

SMILES: COc1cc2c(cc1C(F)(F)F)N(C(=O)Nc1cccc(-c3cccnc3)c1C)CC2
- Selectivity [2]: 16
- pKi [4]: 7.60
- pKi [5]: 6.40

SMILES: COc1cc2c(cc1C(F)(F)F)N(C(=O)Nc1ccc(Oc3cccnc3)nc1)CC2
- Selectivity [1]: 16
- Selectivity [2]: 80
- pKi [3]: 7.70
- pKi [4]: 8.90
- pKi [5]: 7.00
- ED50 (Rattus norvegicus): 0.7 mg/kg

SMILES: COc1cc2c(cc1C(F)(F)F)N(C(=O)Nc1ccc(-c3cccnc3)cc1)CC2
- Selectivity [1]: 0.6
- Selectivity [2]: 250
- pKi [3]: 8.00
- pKi [4]: 7.80
- pKi [5]: 5.40
- ED50 (Rattus norvegicus): > 10 mg/kg

SMILES: COc1cc2c(cc1C(F)(F)F)N(C(=O)Nc1cccc(-c3cccnc3)c1Cl)CC2
- Selectivity [1]: 0.5
- Selectivity [2]: 25
- pKi [3]: 8.30
- pKi [4]: 8.00
- pKi [5]: 6.60

SMILES: COc1cc2c(cc1C(F)(F)F)N(C(=O)Nc1cncc(-c3cc(F)cc(F)c3)c1)CC2
- Selectivity [1]: 6
- pKi [6]: 6.30
- Selectivity [2]: 15
- pKi [4]: 7.10
- pKi [5]: 5.90

SMILES: COc1cc2c(cc1C(F)(F)F)N(C(=O)Nc1ccc(-c3ccncc3)cc1)CC2
- Selectivity [1]: 3
- Selectivity [2]: > 2000
- pKi [3]: 7.90
- pKi [4]: 8.30
- pKi [5]: < 5.00

— ChEMBL document CHEMBL1132976, “Biarylcarbamoylindolines are novel and selective 5-HT(2C) receptor inverse agonists: identification of 5-methyl-1-[[2-[(2-methyl-3-pyridyl)oxy]- 5-pyridyl]carbamoyl]-6-trifluoromethylindoline (SB-243213) as a potential antidepressant/anxiolytic agent” (J Med Chem, 2000)
